The source of these data is ChEMBL document CHEMBL4251664, “Biocompatible Boron-Containing Prodrugs of Belinostat for the Potential Treatment of Solid Tumors” (ACS Med Chem Lett, 2018).

Data set [1] relates to HeLa. Briefly: Prodrug conversion in human HeLa cells assessed as (E)-4-((3-(3-(N-phenylsulfamoyl)phenyl)acrylamidooxy)methyl)phenylboronic acid level after 4 days by UHPLC-MS/MS analysis. It is filed as ADME, cell-based. Particulars: 96 h. Summed up: (§1)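 MDA-MB-231 or HeLa cells were incubated with the pinacol boronate prodrug, and culture medium was sampled daily from day 1 to day 6. The prodrug, boronic acid forms and belinostat were separated, identified and quantified by HPLC coupled to an Orbitrap mass spectrometer. Results are in ng/mL as mean ± SEM of triplicate experiments.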

Data set [2] has as its system HeLa. Put plainly: Prodrug conversion in human HeLa cells assessed as (E)-4-((3-(3-(N-phenylsulfamoyl)phenyl)acrylamidooxy)methyl)phenylboronic acid level after 5 days by UHPLC-MS/MS analysis. Particulars: 120 h. The class given is ADME, cell-based. Summed up: as §1
In data set [3] the target is T1, Protein deacetylase HDAC6 (Homo sapiens, UniProt Q9UBN7).
T1 sequence (Q9UBN7 whole entry): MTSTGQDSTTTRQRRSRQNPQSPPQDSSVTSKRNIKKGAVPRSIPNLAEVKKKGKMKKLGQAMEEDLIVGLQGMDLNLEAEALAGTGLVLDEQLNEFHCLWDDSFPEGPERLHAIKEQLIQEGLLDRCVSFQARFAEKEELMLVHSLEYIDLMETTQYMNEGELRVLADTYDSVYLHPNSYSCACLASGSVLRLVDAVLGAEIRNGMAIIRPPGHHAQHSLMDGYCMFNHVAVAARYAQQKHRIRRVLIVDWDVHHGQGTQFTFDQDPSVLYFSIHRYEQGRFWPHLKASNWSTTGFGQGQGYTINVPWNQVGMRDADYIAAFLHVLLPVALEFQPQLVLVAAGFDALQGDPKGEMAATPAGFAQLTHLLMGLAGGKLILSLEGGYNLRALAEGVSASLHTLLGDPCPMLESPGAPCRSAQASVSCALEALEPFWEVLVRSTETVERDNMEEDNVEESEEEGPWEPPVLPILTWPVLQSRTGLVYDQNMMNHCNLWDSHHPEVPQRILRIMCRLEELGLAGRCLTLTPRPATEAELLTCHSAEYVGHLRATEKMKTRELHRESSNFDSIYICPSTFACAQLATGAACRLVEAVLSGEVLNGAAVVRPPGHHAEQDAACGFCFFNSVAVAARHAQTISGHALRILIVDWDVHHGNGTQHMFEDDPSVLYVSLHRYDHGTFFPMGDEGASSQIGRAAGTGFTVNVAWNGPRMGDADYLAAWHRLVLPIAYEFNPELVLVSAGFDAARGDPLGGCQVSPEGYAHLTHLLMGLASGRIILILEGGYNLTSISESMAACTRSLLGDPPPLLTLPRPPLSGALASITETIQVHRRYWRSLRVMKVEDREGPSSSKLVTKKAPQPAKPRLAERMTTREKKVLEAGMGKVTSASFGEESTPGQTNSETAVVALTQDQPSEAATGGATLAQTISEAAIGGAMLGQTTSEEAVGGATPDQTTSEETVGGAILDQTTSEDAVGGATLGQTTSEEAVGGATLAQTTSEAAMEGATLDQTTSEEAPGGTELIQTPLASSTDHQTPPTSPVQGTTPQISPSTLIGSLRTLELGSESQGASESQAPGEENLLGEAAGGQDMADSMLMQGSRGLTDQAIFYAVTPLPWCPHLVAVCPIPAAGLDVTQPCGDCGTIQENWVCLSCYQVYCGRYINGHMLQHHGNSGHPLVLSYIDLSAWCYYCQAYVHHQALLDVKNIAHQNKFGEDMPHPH
Put plainly: Inhibition of human HDAC6 using RHKK(Ac)AMC as substrate.

Data set [4] concerns HeLa. Put plainly: Prodrug conversion in human HeLa cells assessed as belinostat level after 3 days by UHPLC-MS/MS analysis. It is filed as ADME, cell-based. Conditions: 72 h. Summed up: as §1
Data set [5] has as its system MCF7. Briefly: Antitumor activity against human MCF7 cells implanted in ovariectomized nu/nu mouse assessed as tumor volume at 10 mg/kg, sc administered once daily for 22 days measured post last dose (reference value: 869 +/- 173 mm3). It is filed as functional.
The subject of data set [6] is MCF7. Put plainly: Antitumor activity against human MCF7 cells implanted in ovariectomized nu/nu mouse assessed as tumor volume at 10 mg/kg, sc administered once daily for 22 days measured on day 12 during compound dosing (reference value: 869 +/- 173 mm3). The class given is functional.
Data set [7] concerns MDA-MB-231. Put plainly: Antiproliferative activity against human MDA-MB-231 cells after 72 hrs by resazurin dye based fluorescence assay. Conditions: MDA-MB-231, 72 h. It is filed as functional, cell-based.
The test system of data set [8] is MCF7. Briefly: Antitumor activity against human MCF7 cells implanted in ovariectomized nu/nu mouse assessed as tumor weight at 10 mg/kg, sc administered once daily for 22 days measured post last dose (reference value: 743 +/- 142 mg). It is filed as functional.
The test system of another data set is NCI-H460. Briefly: Antiproliferative activity against human NCI-H460 cells after 72 hrs by resazurin dye based fluorescence assay. It is filed as functional, cell-based. Conditions: NCI-H460, 72 h. Background: The colour change of resazurin is a common sign of viable cells or microbes.
For data set [9], the system named is MDA-MB-231. Put plainly: Prodrug conversion in human MDA-MB-231 cells assessed as (E)-4-((3-(3-(N-phenylsulfamoyl)phenyl)acrylamidooxy)methyl)phenylboronic acid level after 1 day by UHPLC-MS/MS analysis. The class given is ADME, cell-based. Conditions: mda-mb-231, 24 h. In a few lines:
as §1

For data set [10], the system named is MDA-MB-231. Briefly: Prodrug conversion in human MDA-MB-231 cells assessed as belinostat level after 1 day by UHPLC-MS/MS analysis. Conditions: mda-mb-231, 24 h. It is filed as ADME, cell-based. In a few lines: as §1
The subject of data set [11] is MCF7. Put plainly: Antitumor activity against human MCF7 cells implanted in ovariectomized nu/nu mouse assessed as tumor growth inhibition at 10 mg/kg, sc administered once daily for 22 days measured post last dose relative to control. The class given is functional. Particulars: 528 h, read-out: TGI.
In another data set the test system is Mus musculus. Put plainly: Toxicity in ovariectomized nu/nu mouse implanted with human MCF7 cells assessed as effect on body weight at 10 mg/kg, sc administered once daily for 22 days. The class given is organism-based. Particulars: in vivo, 528 h. In a few lines: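 MCF-7 xenograft in mice, dosed 10 mg/kg/day by subcutaneous injection alongside a vehicle group. Treatment ran 22 days. Body weights were compared with the vehicle group, and tumour volume was measured over the same period. At the end, mice were sacrificed and tumours removed.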

Data set [12] deals with MDA-MB-231. Put plainly: Prodrug conversion in human MDA-MB-231 cells assessed as (E)-4-((3-(3-(N-phenylsulfamoyl)phenyl)acrylamidooxy)methyl)phenylboronic acid level after 2 days by UHPLC-MS/MS analysis. It is filed as ADME, cell-based. Particulars: mda-mb-231, 48 h. In a few lines: as §1
Data set [13] has as its system HeLa. Put plainly: Antiproliferative activity against human HeLa cells after 72 hrs by resazurin dye based fluorescence assay. The class given is functional, cell-based.
In data set [14] the test system is MDA-MB-231. Briefly: Prodrug conversion in human MDA-MB-231 cells assessed as (E)-4-((3-(3-(N-phenylsulfamoyl)phenyl)acrylamidooxy)methyl)phenylboronic acid level after 6 days by UHPLC-MS/MS analysis. Conditions: mda-mb-231, 144 h. It is filed as ADME, cell-based. In a few lines: as §1
A further data set concerns the target Histone deacetylase. Put plainly: Inhibition of HDAC in human cell lysates using fluoro-substrate peptide/fluoro-deacetylated peptide as substrate incubated for 20 mins measured at 1 to 2 mins interval for 30 to 60 mins by fluorescence assay. The class given is protein assay.
Data set [15] concerns MCF7. Briefly: Antiproliferative activity against human MCF7 cells after 72 hrs by resazurin dye based fluorescence assay. It is filed as functional, cell-based. Particulars: MCF7, 72 h.
The subject of a further data set is SK-MEL-28. Put plainly: Antiproliferative activity against human SK-MEL-28 cells after 72 hrs by resazurin dye based fluorescence assay. The class given is functional, cell-based. Particulars: SK-MEL-28, 72 h.
For another data set, the system named is A549. Briefly: Antiproliferative activity against human A549 cells after 72 hrs by resazurin dye based fluorescence assay. It is filed as functional, cell-based. Particulars: A549, 72 h.
Data set [16] relates to HeLa. Briefly: Prodrug conversion in human HeLa cells assessed as belinostat level after 1 day by UHPLC-MS/MS analysis. Particulars: 24 h. The class given is ADME, cell-based. In a few lines:
as §1

SMILES strings stand for the structures.

With `CC1(C)OB(c2ccc(CONC(=O)/C=C/c3cccc(S(=O)(=O)Nc4ccccc4)c3)cc2)OC1(C)C`, the Drug metabolism with HeLa [1] was determined as 107 ng/mL; in the data set on HeLa [2], 82.7 ng/mL; in the data set on HeLa [4] it was 13.4 ng/mL; in the data set with MDA-MB-231 [9] it was 331.8 ng/mL; in the data set with MDA-MB-231 [10] it was 30.7 ng/mL; in the data set with MDA-MB-231 [12] it was 268.5 ng/mL. Besides, the Drug metabolism in the data set with MDA-MB-231 [14] was found to be 130.9 ng/mL; in the data set on HeLa [16] it was 8.4 ng/mL. The EC50 in data set [3] turned out to be 20200 nM; on Histone deacetylase it was 350 nM. Moreover, the Activity in the data set with MCF7 [5] is 127 mm3; in the data set on MCF7 [6], 153 mm3; in the data set on MCF7 [8], 109 mg; in the data set on Mus musculus, “Non-Toxic”. Also, the IC50 in the data set on MDA-MB-231 [7] came to 303 nM; in the data set on NCI-H460, 430 nM; in the data set with HeLa [13] it was 273 nM; in the data set on MCF7 [15], 1460 nM; in the data set on SK-MEL-28, 678 nM; in the data set on A549 it was 453 nM. Besides, the inhibition in vivo at 10 mg/kg in the data set on MCF7 [11] was found to be 85.4%.

What is called EC50 is the concentration that produces a half-maximal response. As a reminder, the IC50 is the midpoint of a concentration-inhibition curve. The low end stands for greater potency, the high end for weaker potency.
